Measurements from different studies.
Target: Homeodomain-interacting protein kinase 2 (HIPK2, Homo sapiens, UniProt Q9H2X6)

Compound | test | setting | remaining binding [%]
Nc1ncc2c(n1)-c1c([nH]c3ccc(C#CC4CC4)cc13)CCCC2 | binding, competition with immobilised ligand | 1 µM | 97
O=C(NCC1CCOCC1)c1n[nH]cc1NC(=O)c1c(F)cccc1F | binding, competition with immobilised ligand | 1 µM | 100
COc1cc(Nc2nccc(-c3cnn4nc(OC)ccc34)n2)cc(C(F)(F)F)c1 | binding, competition with immobilised ligand | 1 µM | 34
Cc1cnc(Nc2ccc(C(=O)N3CCC(N4CCCC4)CC3)cc2)nc1-c1cc2ccccc2s1 | binding, competition with immobilised ligand | 1 µM | 0.5
C[C@H]1CCN(c2nccc(-c3cnn4ncccc34)n2)C1 | binding | 1 µM | 45
O=C(NCc1ncc(C(F)(F)F)cc1Cl)c1ccc2c(c1)C1(CCS(=O)(=O)CC1)[C@@H](C1CC1)N2S(=O)(=O)c1ccc(F)cc1 | cell-free assay, competition with immobilised ligand | 1 µM | 72
CC1CCCN1c1nccc(-c2cnn3ncccc23)n1 (stereo not shown) | binding | 1 µM | 100
CCCOc1ccc([C@@H]2[C@@H](C(=O)O)[C@H](c3ccc4c(c3)OCO4)CN2CC(=O)Nc2c(CC)cccc2CC)cc1 | cell-free assay, competition with immobilised ligand | 1 µM | 80
CN(c1nccc(-c2cnn3ncccc23)n1)C1CC1 | binding | 1 µM | 100
Cc1c[nH]c2nccc(Oc3c(F)cc(Nc4cc(Cl)nc(N)n4)cc3F)c12 | cell-free assay, competition with immobilised ligand | 0.1 µM | 90
F[C@@H]1CCN(c2nccc(-c3cnn4ncccc34)n2)C1 | binding | 1 µM | 100
COc1cnc(Nc2cccc(S(N)(=O)=O)c2)nc1N1CCN(c2ccccc2)CC1 | binding, competition with immobilised ligand | 1 µM | 100
C=CC(=O)N1CCC(C(=O)NCC(=O)N2CCN(c3nc(-c4cnc(N)nc4C(F)F)nc(N4CCOCC4)n3)CC2)CC1 | binding, competition with immobilised ligand | 1 µM | 83
Cn1nc(C(F)(F)F)cc1-c1cnc(N2CCc3cc(S(=O)(=O)Nc4c(F)cc(Cl)cc4F)cc(N4CCCC4=O)c32)nc1 | cell-free assay, competition with immobilised ligand | 1 µM | 74
O=C(NCCCN1CCOCC1)c1ccc(Nc2ncc(Cl)c(-c3ccc(Cl)s3)n2)cc1 | binding, competition with immobilised ligand | 1 µM | 8.9
Cc1cnn2ncc(-c3ccnc(N(C)C)n3)c2c1 | binding | 1 µM | 63
NS(=O)(=O)c1cc(NC(=O)C2(c3ccccc3Cl)CC2)ccc1Oc1cccc(Cl)c1 | cell-free assay, competition with immobilised ligand | 1 µM | 88
N[C@@H]1CCN(c2nccc(-c3cnn4ncccc34)n2)C1 | binding | 1 µM | 100
Cc1cc(-n2nc(Cc3cc(F)cc(C(F)(F)F)c3)nc2C)ccc1C(N)=O | cell-free assay, competition with immobilised ligand | 1 µM | 100
O=C(c1ccc(Nc2ncc(Cl)c(-c3ccc(Cl)s3)n2)cc1)N1CCC(N2CCCC2)CC1 | binding, competition with immobilised ligand | 1 µM | 0.15
CC(=O)Nc1c(C(C)=O)c(=O)n(C)c2nc(-c3ccc(Cl)cc3Cl)c(-c3ccc(Cl)cc3)cc12 | cell-free assay, competition with immobilised ligand | 1 µM | 100
CN(C)c1nccc(-c2cnc3ncccn23)n1 | binding | 1 µM | 36
